Measurements as given in the array DNA melting data of Ke et al. (doi:10.1101/2024.01.08.574731).

How the values were obtained:
[1] = folding enthalpy; higher = less favourable; fluorescence melt of hairpins on a sequencing array, two-state fit; details: sodium 0.088 M
How it was run: (§1)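 Folding enthalpy and melting temperature were estimated with bootstrapped two-state fits and combined across four replicates by inverse-variance weighting, with fitted temperatures raised by 9.35 °C to match UV melts. The data were Cy3 fluorescence of library hairpins, with annealed Cy3 and quencher oligos, on a sequenced MiSeq flow cell in 50 mM Na-HEPES pH 8.0, 25 mM NaCl, imaged in 2.5 °C steps up to 60 °C and normalised to pre-quench Cy3 and control constructs.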

[2] = melting temperature; fluorescence melt of hairpins on a sequencing array, two-state fit, raised by 9.35 °C to match UV melts; details: sodium 0.088 M
How it was run: as §1

Sequence | folding enthalpy [1] [kcal/mol] | Tm [2] [°C]
GTAGACGGAAACGCCTAC ((((.((....)).)))) | -32.3 | 45.3
GTAGACGGAAACGTTTAC (((.(((....))).))) | -33.2 | 41.5
GTAGAGAAATCTAC (((((....))))) | -12.6 | 35.5
GTAGAGACGAAAGTCTAC (((..(((....)))))) | -11.7 | 36
GTAGAGCGAAAGCTTTAC (((.(((....))).))) | -24.4 | 47.5
GTAGAGGGAAACCTTTAC (((.(((....))).))) | -28.7 | 31
GTAGAGGGAAACTTCTAC (((((.(....).))))) | -21.5 | 35
GTAGATCGAAAGATGTAC (((.(((....))).))) | -31.6 | 42.6
GTAGCAGCGAAAGCTTAC (((..(((....)))))) | -10.3 | 26.8
GTAGCAGGAAACTACTAC ((((.((....)).)))) | -24.4 | 35
GTAGCAGGAAACTGTTAC (((.(((....))).))) | -30.4 | 40.5
GTAGCCGAAAGGCACTAC ((((((....)))..))) | -12.5 | 48.5
GTAGCCGAAAGGCCTAC ((((((....))).))) | -12.5 | 45
GTAGCCGAAAGGCGTTAC ((((((....)))..))) | -8 | 38.9
GTAGCCGGAAACGGTTAC (((.(((....))).))) | -37.7 | 51.3
GTAGCGACGAAAGTCTAC (((..(((....)))))) | -13.2 | 26.9
GTAGCGGGAAACCGCCAC ((.((((....)))).)) | -11.7 | 38.7
GTAGCGGGAAACTGCTGC (.(((.(....).))).) | -22.6 | 44.2
GTAGCTGCGAAAGCATAC (((..(((....)))))) | -10.1 | 31.3
GTAGCTGGAAACAGCCAC ((.((((....)))).)) | -14.3 | 37.7
GTAGGAGAAATCCTAC ((((((....)))))) | -26.7 | 47.3
GTAGGAGGAAACTCCTGC (.(((((....))))).) | -22.3 | 46.8
GTAGGAGGAAACTTCTAC ((((.((....)).)))) | -27 | 37.4

Sequence | folding enthalpy [1] [kcal/mol] | Tm [2] [°C]
GTAGGCCCGAAAGGGTAC (((..(((....)))))) | -11.1 | 32.9
GTAGGCCGAAAGGCATAC (((.(((....))).))) | -33.2 | 61.9
GTAGGCGAAAGCCAATAC ((((((....)))..))) | -9.29 | 33.6
GTAGGCGAAAGCCATTAC ((((((....)))..))) | -7.44 | 23
GTAGGCGAAAGCCGGTAC ((((((....)))..))) | -10.7 | 42.2
GTAGGCGCGAAAGCGTAC (((..(((....)))))) | -9.85 | 34.9
GTAGGCGGAAACGTCTGC (.((.((....)).)).) | -23 | 41.6
GTAGGGAAACCTAC (((((....))))) | -25 | 46.2
GTAGGGCGAAAGCCGTAC (((.(((....))).))) | -23.6 | 56.8
GTAGGGCGAAAGCCTTAC (((.(((....))).))) | -20.2 | 50.4
GTAGGGGCGAAAGCCTAC (((..(((....)))))) | -10.8 | 37.9
GTAGGGGGAAACCTCTAC ((((.((....)).)))) | -33 | 44.6
GTAGGGGGAAACCTCTGC (.((.((....)).)).) | -16.8 | 31.9
GTAGGGTCGAAAGACTAC (((..(((....)))))) | -12.2 | 32.5
GTAGGTCGAAAGACATAC (((.(((....))).))) | -29.7 | 51.9
GTAGGTGAAAACCTAC ((((((....)))))) | -30.9 | 56.4
GTAGGTGGAAACACCTGC (.(((((....))))).) | -18.5 | 53.4
GTAGGTGGAAACATCTAC ((((.((....)).)))) | -31.3 | 42.4
GTAGGTGGAAACGCCTAC (((((.(....).))))) | -32.8 | 51.9
GTAGTACGAAAGTAGTAC (((.(((....))).))) | -33.5 | 47.3
GTAGTACGAAAGTATAC (((.(((....)))))) | -17.1 | 32
GTAGTAGGAAACTACTAC (((((((....))))))) | -41.9 | 53.3
GTAGTAGGAAACTGCTAC ((((.((....)).)))) | -30.5 | 44.7
